{"data": "Assay results collected from several papers", "target": "Calcium/calmodulin-dependent protein kinase type II subunit beta (CAMK2B, Homo sapiens, UniProt Q13554)"}
{"SMILES": "Cc1cnc(Nc2ccc(C(=O)N3CCC(N4CCCC4)CC3)cc2)nc1-c1cc2ccccc2s1", "test": "binding, competition with immobilised ligand", "conditions": "1 µM", "remaining binding": "90%"}
{"SMILES": "CS(=O)(=O)NCC[C@H](NC(=O)c1cncc2c1cnn2-c1ccc(F)cc1)c1ccnc(S(C)(=O)=O)c1", "test": "cell-free assay, competition with immobilised ligand", "conditions": "1 µM", "remaining binding": "100%"}
{"SMILES": "COc1ncc2cc3ccccc3nc2c1C#N", "test": "cell-free assay, competition with immobilised ligand", "conditions": "5 µM", "remaining binding": "87%"}
{"SMILES": "Cc1cc(NC(=O)c2cccc(S(F)(F)(F)(F)F)c2)cc(-n2ccn3nc(-c4cccnc4)cc23)c1", "test": "cell-free assay, competition with immobilised ligand", "conditions": "1 µM", "remaining binding": "100%"}
{"SMILES": "O=C(NCCCN1CCOCC1)c1ccc(Nc2ncc(Cl)c(-c3ccc(Cl)s3)n2)cc1", "test": "binding, competition with immobilised ligand", "conditions": "1 µM", "remaining binding": "79%"}
{"SMILES": "N[C@@H]1CCN(c2nccc(-c3cnn4ncccc34)n2)C1", "test": "binding", "conditions": "1 µM", "remaining binding": "100%"}
{"SMILES": "C[C@@H](c1cccc(C#N)c1)n1cc(Cl)cc(C(N)=O)c1=N", "test": "cell-free assay, competition with immobilised ligand", "conditions": "1 µM", "remaining binding": "100%"}
{"SMILES": "CN(C)c1nccc(-c2cnn3ncccc23)n1", "test": "binding", "conditions": "1 µM", "remaining binding": "65%"}
{"SMILES": "O=C(c1ccc(Nc2ncc(Cl)c(-c3ccc(Cl)s3)n2)cc1)N1CCC(N2CCCC2)CC1", "test": "binding, competition with immobilised ligand", "conditions": "1 µM", "remaining binding": "87%"}
{"SMILES": "COc1cnc(Nc2cccc(S(N)(=O)=O)c2)nc1N1CCN(c2ccccc2)CC1", "test": "binding, competition with immobilised ligand", "conditions": "1 µM", "remaining binding": "83%"}
{"SMILES": "CN(CCCC(F)(F)F)c1nccc(-c2cnn3ncccc23)n1", "test": "binding", "conditions": "1 µM", "remaining binding": "100%"}
{"SMILES": "Cn1nc(C(=O)NCc2ccc(C(=O)O)cc2)cc1-c1ccc2[nH]ccc2c1", "test": "cell-free assay, competition with immobilised ligand", "conditions": "0.1 µM", "remaining binding": "91%"}
{"SMILES": "O=C(NCC1CCOCC1)c1n[nH]cc1NC(=O)c1c(F)cccc1F", "test": "binding, competition with immobilised ligand", "conditions": "1 µM", "remaining binding": "75%"}
{"SMILES": "C[C@H]1CCN(c2nccc(-c3cnn4ncccc34)n2)C1", "test": "binding", "conditions": "1 µM", "remaining binding": "80%"}
{"SMILES": "FC(F)(F)c1ccc2c(c1)nc(-c1cccnc1)n2C1CC1", "test": "cell-free assay, competition with immobilised ligand", "conditions": "1 µM", "remaining binding": "100%"}
{"SMILES": "CNC(=O)[C@@H]1CC[C@@H](n2c(-c3ccc4cnccc4c3)nc3ccc(C(=O)NCc4cccc(C(N)=O)c4)cc32)C1", "test": "binding, competition with immobilised ligand", "conditions": "1 µM", "remaining binding": "100%"}
{"SMILES": "c1cnn2ncc(-c3ccnc(N4CCC45COC5)n3)c2c1", "test": "binding", "conditions": "1 µM", "remaining binding": "66%"}
{"SMILES": "c1cncc(-c2cccc(Nc3nccc(NC4CCCCC4)n3)c2)c1", "test": "binding, competition with immobilised ligand", "conditions": "10 µM", "remaining binding": "94%"}
{"SMILES": "C[C@@H](c1ccc(-n2cnc3c(N)ncnc32)cc1)N1CCc2nn(C)c(Cc3ccccc3)c2C1=O", "test": "binding, competition with immobilised ligand", "conditions": "0.1 µM", "remaining binding": "98%"}
{"SMILES": "F[C@@H]1CCN(c2nccc(-c3cnn4ncccc34)n2)C1", "test": "binding", "conditions": "1 µM", "remaining binding": "100%"}
{"SMILES": "O=C(O)[C@@H]1[C@@H](Cn2nnc3ccccc3c2=O)CC[C@H]1C(=O)c1ccc(OCCC2CCOCC2)cc1", "test": "cell-free assay, competition with immobilised ligand", "conditions": "1 µM", "remaining binding": "100%"}
